Bioassay records as filed in PubChem.
TRPC4 act – TRPC4 (mouse) channel activation; hit rate 0.49% among 310,000; B-score at 10 µM; Q9QUQ5; HEK293 TRPC4beta/mu-opioid, Fluo4 calcium fluorescence; hits give high values;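 active = B-score above 5 SD of library B-scores, and initial fluorescence ratio not above library mean plus 5 SD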;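 also: positive B-score marks a calcium rise read as TRPC4 activation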
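system = HEK293 cells stably co-expressing mouse TRPC4beta and mu-opioid receptor | schedule = Fluo4 dye loading 45 min at room temperature, 110 s recording | measure = B-scored integrated calcium fluorescence ratio | signal = Fluo4 calcium-sensitive dye fluorescence, kinetic, 1 Hz baseline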
TRPC4 potent – allosterically enhances the mouse TRPC4 cation channel | Q9QUQ5 | HEK293 TRPC4beta/mu-opioid, DAMGO EC20, Fluo-4 Ca2+ flux; hits give high values | B-score at 10 µM | hit rate 0.42% among 310,000 | AID 2227;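 active = B-score of calcium response area above 5 SD of library B-scores, with initial fluorescence ratio within 5 SD of library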
TRPC6 inhibitor – blocks the mouse TRPC6 cation channel; hit rate 1.1% among 310,000; Q61143; HEK293-TRPC6, membrane potential dye, ACh-evoked depolarization; hits give low values; AID 2553; B-score at 10 µM;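 active = B-score under library mean minus 3 SD, initial fluorescence not abnormally high, positive integrated signal ratio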;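 also: B-score derived from integrated fluorescence ratio over the kinetic read; more negative B-score means stronger inhibition of depolarization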
Target sequence (Q61143 whole entry, looked up): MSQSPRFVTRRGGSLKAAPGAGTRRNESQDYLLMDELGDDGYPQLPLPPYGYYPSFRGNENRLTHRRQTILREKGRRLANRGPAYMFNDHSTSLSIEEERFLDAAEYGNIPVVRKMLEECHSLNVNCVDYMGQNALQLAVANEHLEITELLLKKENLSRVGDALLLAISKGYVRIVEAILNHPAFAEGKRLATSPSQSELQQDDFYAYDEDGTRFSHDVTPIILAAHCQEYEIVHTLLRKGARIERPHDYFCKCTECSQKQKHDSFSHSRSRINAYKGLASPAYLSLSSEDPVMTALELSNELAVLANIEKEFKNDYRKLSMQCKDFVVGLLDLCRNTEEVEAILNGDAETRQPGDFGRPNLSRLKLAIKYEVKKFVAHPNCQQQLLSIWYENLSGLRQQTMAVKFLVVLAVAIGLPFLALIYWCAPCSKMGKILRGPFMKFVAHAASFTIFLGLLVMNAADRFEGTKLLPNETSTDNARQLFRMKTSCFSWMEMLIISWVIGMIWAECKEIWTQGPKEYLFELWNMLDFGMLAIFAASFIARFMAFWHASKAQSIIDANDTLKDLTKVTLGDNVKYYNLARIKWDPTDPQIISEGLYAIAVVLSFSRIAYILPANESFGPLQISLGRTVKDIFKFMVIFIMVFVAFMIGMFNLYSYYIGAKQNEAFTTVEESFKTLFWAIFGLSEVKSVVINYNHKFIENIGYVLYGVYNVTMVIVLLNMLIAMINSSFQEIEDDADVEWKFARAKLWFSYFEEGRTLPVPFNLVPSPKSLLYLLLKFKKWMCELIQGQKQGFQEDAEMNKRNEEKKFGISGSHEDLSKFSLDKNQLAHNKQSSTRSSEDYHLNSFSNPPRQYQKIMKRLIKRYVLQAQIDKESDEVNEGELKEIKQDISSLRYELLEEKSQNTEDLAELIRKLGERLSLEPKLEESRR
TRPC6 act – activators of mouse TRPC6 channel; Q61143; B-score at 10 µM; HEK293-TRPC6 membrane potential dye fluorescence; hits give high values; AID 2550; hit rate 0.13% among 310,000;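 active = B-score of the integrated fluorescence ratio above library mean plus 3 SD, and starting fluorescence ratio within library mean plus 5 SD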;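 also: higher score means more depolarization so channel activation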
TRPC4 inh – blocks the mouse TRPC4 cation channel. Q9QUQ5. HEK293 TRPC4beta/mu-opioid, DAMGO-evoked Fluo4 calcium flux; hits give low values. B-score at 10 µM. hit rate 0.39% among 300,000. AID 2247;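 active = B-score over 3 SD under the library average, no early fluorescence shift, positive overall ratio signal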
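Assay system: HEK293 cells with stable TRPC4beta plus mu-opioid receptor expression. Dosing: single dose. Measured by: Fluo4 Ca2+ flux fluorescence. Also added: DAMGO in two steps, submaximal then maximal. Read-out: B score from integrated Fluo4 fluorescence ratio.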
TRPC4 spec 2 – mouse TRPC4 off-target activity of TRPC6 inhibitors, second screen | shares compounds with TRPC6 inhibitor | HEK293 TRPC4/MOR, membrane potential dye fluorescence; channel activated by saturating DAMGO dose | inhibition, % at 10 µM | hit rate 42% among 920 | AID 2776;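 active = compounds whose fluorescence signal differed from control wells by over 3 SD, either direction, in both duplicate plates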
TRPC4 spec – selectivity of TRPC6 inhibitors: effect on mouse TRPC4; shares compounds with TRPC6 inhibitor; activity change, negative = inhibition, % at 10 µM; HEK293 TRPC4/mu-opioid, membrane potential fluorescence; hit rate 61% among 920;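 active = rise or fall in signal beyond 3 SD of buffer-only wells in both replicate plates, either sign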;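 also: integrated kinetic ratio of fluorescence range over baseline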
HEK293 counter 2 – second check of TRPC6 inhibitor effects in parental HEK293 cells; shares compounds with TRPC6 inhibitor; parental HEK293 membrane potential dye fluorescence; maximal acetylcholine challenge after compound addition; signal change vs control, % at 10 µM; hit rate 31% among 920;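 active = membrane potential signal moving either way by over 3 SD of the maximum-effect control, in both duplicate plates, meaning non-specific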
HEK293 MPD ctr – parental HEK293 nonspecific activity of TRPC6 inhibitors; shares compounds with TRPC6 inhibitor; parental HEK293 membrane potential dye fluorescence; membrane potential signal change, % at 10 µM; hit rate 60% among 920;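 active = membrane potential signal shifting up or down by more than 3 SD of buffer-only wells, on both duplicate plates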
TRPC6 inh conf – mouse TRPC6 inhibitor confirmation | shares compounds with TRPC6 inhibitor | HEK293-TRPC6, membrane potential dye, ACh-evoked depolarization | inhibition, % at 10 µM | hit rate 43% among 3,300 | AID 488960;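 active = fluorescence ratio falls more than 5 SD below the full-stimulation control mean, in both duplicate runs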;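 also: integrated fluorescence ratio of peak minus minimum over baseline after agonist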
Hits are given with their value; – = inactive. This is a sample that favours compounds with a hit; in the whole collection about 2.3% have one here.

SMILES	TRPC4 act	TRPC4 potent	TRPC6 inhibitor	TRPC6 act	TRPC4 inh	others
C[C@H](NC(=O)N1C[C@H]2C[C@@H](C1)c1cccc(=O)n1C2)C(=O)Nc1cccc(F)c1	–	–	–	–	–
Cc1ccnc(NS(=O)(=O)c2ccc(N=Cc3c(O)n(C)c(=O)n(C)c3=O)cc2)n1	–	–	–	–	–
C=CCn1c(O)c(C(CC)=Nc2cccc(C(F)(F)F)c2)c(=O)[nH]c1=O	–	–	–	–	–
Cc1ccc(-c2nc(N(C)C3CCN(C)CC3)c3ccccc3n2)cc1	–	24	–	–	–
CN1C2CCC1C(COC(=O)c1ccccc1)C(O)C2 (configuration not stated)	–	–	–	–	–
CCC1(OC(=O)c2ccccc2)CC(C)N(C)CC1C (configuration not stated)	–	–	–	–	–
CCN(CC)c1nc2c(C)cccn2c(=O)c1C=C1C(=O)NC(=O)NC1=O	–	14	–	–	–
COc1cc(C(=O)OC2C[C@H]3CC[C@@H](C2)N3C)ccc1O (some centres not stated)	–	–	–	–	–
CN1C(=O)/C(=C\c2ccc(N3CCCCC3)o2)C(=O)NC1=S	–	–	–	–	–
Fc1cccc(C2NCCc3[nH]cnc32)c1 (configuration not stated)	162	–	–	–	–
CC1CC(C)CN(CC(=O)c2ccc(OC(F)F)cc2)C1 (configuration not stated)	52	–	–	–	–
CC1CCN(CCc2nc3ccccc3[nH]2)CC1	–	–	–	–	–
CN1C2CCC1CC(OC(=O)c1cc(Cl)cc(Cl)c1)C2 (configuration not stated)	–	13	–	–	–
CC(C)CNc1c2c(nc3ccccc13)CCC2	–	–	–	–	–
Cc1ccc(Cl)cc1N1CCN(CCN)CC1	155	–	–	–	–
O=C(O)c1ccccc1-c1ccc(C=C2C(=O)N(c3ccccc3)C(=S)N(c3ccccc3)C2=O)o1	–	–	–	–	–
COc1ccc(C(=O)C2CCCN(CCO)C2)c(C)c1 (configuration not stated)	51	–	–	–	–
CN1CCN(c2ccc(S(C)(=O)=O)cc2[N+](=O)[O-])CC1	–	–	–	–	–
Cc1ccc(-n2cc(CNC(C)Cc3cnccn3)c(-c3cccc(C)c3)n2)cc1 (configuration not stated)	143	–	–	–	–
CC(Cc1ccccc1)NCC(=O)Nc1cc(N(C)C)nc2ccccc12 (configuration not stated)	–	–	–	–	-6
COc1ccc(NP(=O)(Nc2ccc(OC)cc2)Oc2ccccc2)cc1	–	12	–	–	–
c1ccc2[nH]c(CCNC3CCCCC3)nc2c1	65	–	–	–	–
COc1ccc(C(=O)C2CCCN(C3CSCCSC3)C2)c(C)c1 (configuration not stated)	59	–	–	–	–
CC1(C)CC(N(CCc2ccccc2)Cc2ccccc2)CCO1 (configuration not stated)	–	–	–	–	-6
COc1ccc(OC)c(NP(=O)(Oc2ccccc2)Oc2ccccc2)c1	–	10	–	–	–
SMILES	TRPC4 act	TRPC4 potent	TRPC6 inhibitor	TRPC6 act	TRPC4 inh	others
O=S(=O)(NC1CN2CCC1CC2)c1ccc(Cl)cc1 (configuration not stated)	–	–	–	–	–
Cc1nn(Cc2ccccc2)c(Cl)c1C(=O)OCC(=O)NCC1CCCO1 (configuration not stated)	–	–	–	–	–
COc1ccc(O)c(CN2CCCC(C(=O)c3ccccc3SC)C2)c1 (configuration not stated)	–	–	–	–	-6
CCNC(=O)[C@H]1O[C@@H](n2cnc3c(N)ncnc32)[C@H](O)[C@@H]1O	49	–	–	–	–
Oc1ccccc1-[n+]1c(-c2ccccc2)cc(-c2ccccc2)cc1-c1ccccc1	–	–	–	–	–
Nc1ccccc1-[n+]1c(-c2ccccc2)cc(-c2ccccc2)cc1-c1ccccc1	–	25	–	–	–
O=C(/C=C/c1ccc(Cl)cc1)NC(=S)N1C[C@H]2C[C@H](C1)c1cccc(=O)n1C2	–	–	–	–	–
Cn1cnc(CCN)c1	143	–	–	–	–
NC(N)=N/N=C/c1ccc(N(c2ccccc2)c2ccccc2)cc1	86	–	–	–	–
CNCCc1nc(N)n[nH]1	101	–	–	–	–
CCOc1cc(CNCCc2c[nH]c3ccccc23)cc(Cl)c1OC	159	–	–	–	–
COc1ccc(CCNCc2c(OC)ccc3ccccc23)cc1	–	–	-7	–	–	TRPC4 spec 2=69%;TRPC4 spec=47%;HEK293 counter 2=–;HEK293 MPD ctr=24%;TRPC6 inh conf=65%
COc1ccc(-[n+]2c(-c3ccccc3)cc(-c3ccc(C)cc3)cc2-c2ccccc2)cc1	–	–	-9.1	–	–	TRPC4 spec 2=–;TRPC4 spec=17%;HEK293 counter 2=–;HEK293 MPD ctr=18%;TRPC6 inh conf=70%
